The text below walks through data of article PMC3092375 (Journal of natural products, 2011).

Structures are written as SMILES.

In series [1] the test system is human neutrophils. Put plainly: elastase release by human neutrophils in response to fMLP/CB. In kind it is cell-based. The note with it: read-out: elastase IC50, mean ± S.E.M. (n = 3–4).
A further series has as its target α-glucosidase (Saccharomyces cerevisiae, UniProt P53341). The note with it: previous report; cited from earlier work.
The test system of series [2] is human neutrophils. The series is described as follows: superoxide anion generation by human neutrophils in response to fMLP/CB. The note with it: Neutrophil. It counts as cell-based.
Series [3] has as its system HCT-8 (colon) cancer cell line. Put plainly: in vitro cytotoxicity. The note with it: HCT-8 colon cells; compared with KB and DU145. In kind it is cell-based, human. The essentials:
(§1)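 Cells grown in RPMI-1640 with 25 mM HEPES, 0.25% sodium bicarbonate, 10% FBS and 100 μg/mL kanamycin. Freshly trypsinized cells were seeded at 5000 per well, and test compound was added from DMSO-diluted stock. After three days, cells were fixed with cold 10% TCA and stained with 0.4% sulforhodamine B, and the solubilized dye was read at 562 nm.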

Series [4] relates to KB (nasopharyngeal) cancer cell line. Put plainly: in vitro cytotoxicity. It counts as cell-based, human. Particulars: KB versus the other cancer cell lines.
For series [5], the system named is DU145 (prostate) cancer cell line. Put plainly: in vitro cytotoxicity. In kind it is cell-based, human. The note with it: DU145 versus the other cancer cell lines.
The test system of series [6] is A549 (lung) cancer cell line. Put plainly: in vitro cytotoxicity. In kind it is cell-based, human. Particulars: A549 lung cells; compared with KB and DU145. The essentials: as §1

Chain of α-glucosidase (P53341 whole entry): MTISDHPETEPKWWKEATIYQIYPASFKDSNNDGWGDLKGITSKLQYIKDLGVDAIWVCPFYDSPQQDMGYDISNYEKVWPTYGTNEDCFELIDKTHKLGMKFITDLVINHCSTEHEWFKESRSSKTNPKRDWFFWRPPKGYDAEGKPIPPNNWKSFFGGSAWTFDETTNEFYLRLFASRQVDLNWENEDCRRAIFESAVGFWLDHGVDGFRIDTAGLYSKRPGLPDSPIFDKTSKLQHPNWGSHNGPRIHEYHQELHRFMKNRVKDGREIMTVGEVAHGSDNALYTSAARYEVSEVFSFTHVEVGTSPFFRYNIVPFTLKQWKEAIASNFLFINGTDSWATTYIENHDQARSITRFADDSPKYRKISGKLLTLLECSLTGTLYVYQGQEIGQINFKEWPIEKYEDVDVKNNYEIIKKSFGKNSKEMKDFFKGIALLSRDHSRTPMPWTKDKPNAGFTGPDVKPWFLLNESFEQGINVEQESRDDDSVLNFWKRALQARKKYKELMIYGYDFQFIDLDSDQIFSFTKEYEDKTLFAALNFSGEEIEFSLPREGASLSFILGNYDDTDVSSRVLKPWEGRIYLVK

Turning to `O=S(=O)(F)Cc1ccccc1` [PMSF, phenylmethylsulfonyl fluoride], the IC50 in the series with human neutrophils [1] was determined as 95 ± 25 µM.

Consider `C=C[C@H](O)C#CC#CC[C@@H](O)[C@H](O)CCCCCCC` [Compound 30, (3S,9R,10R)-panaxytriol], for which, at α-glucosidase, the “inhibition of α-glucosidase activity” value is recorded as “strongly inhibited”.

In the case of `C=C[C@@H](O)C#CC#CC/C=C\CCCCCCC` [Compound 28, (3R)-(−)-falcarinol], the “inhibition of α-glucosidase activity” value on α-glucosidase is given as “strongly inhibited”.

Turning to `c1ccc2c(c1)[I+]c1ccccc1-2` [DPI, Diphenyleneiodonium, reference compound], in the series with human neutrophils [2] (read-out: superoxide IC50), the IC50 is 1.02 ± 0.35 µM.

Turning to `C=C[C@H](O)C#CC#C/C=C/[C@@H](O)CCCCCCC` [Compound 29, (3S,10S)-panaxydiol], the “inhibition of α-glucosidase activity” value on α-glucosidase is “strongly inhibited”.

Take `CCCCCCC/C=C\CC#CC#CC(O)CC` (stereo not drawn) [Compound 25, panaxjapyne A]: the “inhibition of α-glucosidase activity” value at α-glucosidase is reported as “strongly inhibited”.

With `CC1(C)CC[C@]2(C(=O)O[C@@H]3O[C@H](CO)[C@@H](O)[C@H](O)[C@H]3O)CC[C@]3(C)C(=CC[C@@H]4[C@@]5(C)CC[C@H](O[C@@H]6O[C@H](C(=O)O)[C@@H](O[C@H]7O[C@@H](CO)[C@H](O)[C@H]7O)[C@H](O[C@@H]7O[C@H](CO)[C@@H](O)[C@H](O)[C@H]7O)[C@H]6O)C(C)(C)[C@@H]5CC[C@]43C)[C@@H]2C1` [Compound 9, stipuleanoside R2], the IC50 in the series on human neutrophils [2] (read-out: IC50 values, inhibition of superoxide anion generation and elastase release) lay within 0.78 to 43.6 µM.

Take `C/C(=C/CC[C@](C)(O)[C@H]1CC[C@]2(C)[C@@H]1[C@H](O)C[C@@H]1[C@@]3(C)CC[C@H](O)C(C)(C)[C@@H]3[C@@H](O[C@@H]3O[C@H](CO)[C@@H](O)[C@H](O)[C@H]3O[C@@H]3O[C@H](CO)[C@@H](O)[C@H](O)[C@H]3O)C[C@]12C)CO` [Compound 1, panajaponol A]: the cytotoxicity entry in series [3] and in series [6] was “significantly less susceptible” throughout. The selective cytotoxic activity entry in series [4] and in series [5] was “greater than two- to three-fold selective” throughout.

For `C=CCCCCC[C@H](O)[C@@H](O)CC#CC#C[C@@H](O)CC` [Compound 27, panaxjapyne C], the “inhibition of α-glucosidase activity” value at α-glucosidase is “strongly inhibited”.
